How the values were obtained:
Assay type in all cases: functional
CCRF-CEM = test: Growth inhibition of human CCRF-CEM cells after 48 hrs by SRB assay
Procedure, shortened: (§1)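 NCI-60 panel screen. Cells exposed for 48 h to five concentrations (10−4, 10−5, 10−6, 10−7 and 10−8 M). Sulforhodamine B optical density is read just before compound addition (time zero) and after 48 h, for both treated and vehicle-control wells. Percent growth is calculated against control. GI50 is the concentration giving a 50% reduction in net cell growth relative to cell numbers on day 0.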

K562 = test: Growth inhibition of human K562 cells after 48 hrs by SRB assay; conditions: K562, 48 h; procedure, shortened: as §1
[1] = Growth inhibition of human MOLT4 cells after 48 hrs by SRB assay; conditions: MOLT-4, 48 h; procedure, shortened: as §1
[2] = Growth inhibition of human RPMI8226 cells after 48 hrs by SRB assay; conditions: RPMI-8226, 48 h; procedure, shortened: as §1
SR = test: Growth inhibition of human SR cells after 48 hrs by SRB assay
Procedure, shortened: (§2)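 NCI-60 panel cells; preliminary single-dose screen at 10−5 M, then five-dose testing at 10−4 to 10−8 M (tenfold steps) with 48 h exposure. SRB-stained optical density read before compound addition (time zero), after 48 h with compound, and with vehicle control. Percent growth is calculated against control. GI50 is the concentration giving 50% reduction in net growth relative to day-0 cell number.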

A549 = test: Growth inhibition of human A549/ATCC cells after 48 hrs by SRB assay; conditions: A549, 48 h; procedure, shortened: as §1
[3] = Growth inhibition of human EKVX cells after 48 hrs by SRB assay; procedure, shortened: as §1
HOP-62 = test: Growth inhibition of human HOP62 cells after 48 hrs by SRB assay; conditions: HOP-62, 48 h; procedure, shortened: as §1
[4] = Growth inhibition of human HOP92 cells after 48 hrs by SRB assay; conditions: HOP-92, 48 h; procedure, shortened: as §1
NCI-H226 = test: Growth inhibition of human NCI-H226 cells after 48 hrs by SRB assay; conditions: NCI-H226, 48 h; procedure, shortened: as §1
NCI-H23 = test: Growth inhibition of human NCI-H23 cells after 48 hrs by SRB assay; conditions: NCI-H23, 48 h; procedure, shortened: as §1
NCI-H322M = test: Growth inhibition of human NCI-H322M cells after 48 hrs by SRB assay; procedure, shortened: as §1
NCI-H460 = test: Growth inhibition of human NCI-H460 cells after 48 hrs by SRB assay; conditions: NCI-H460, 48 h; procedure, shortened: as §1
NCI-H522 = test: Growth inhibition of human NCI-H522 cells after 48 hrs by SRB assay; conditions: NCI-H522, 48 h; procedure, shortened: as §1
[5] = Growth inhibition of human COLO205 cells after 48 hrs by SRB assay; conditions: COLO 205, 48 h; procedure, shortened: as §1
[6] = Growth inhibition of human HCC2998 cells after 48 hrs by SRB assay; conditions: HCC 2998, 48 h; procedure, shortened: as §1
HCT-116 = test: Growth inhibition of human HCT116 cells after 48 hrs by SRB assay; conditions: HCT-116, 48 h; procedure, shortened: as §1
HCT-15 = test: Growth inhibition of human HCT15 cells after 48 hrs by SRB assay; conditions: HCT-15, 48 h; procedure, shortened: as §1
HT-29 = test: Growth inhibition of human HT-29 cells after 48 hrs by SRB assay; conditions: HT-29, 48 h; procedure, shortened: as §1
KM12 = test: Growth inhibition of human KM12 cells after 48 hrs by SRB assay; conditions: KM12, 48 h; procedure, shortened: as §1
SW-620 = test: Growth inhibition of human SW620 cells after 48 hrs by SRB assay; conditions: SW-620, 48 h; procedure, shortened: as §2
SF-268 = test: Growth inhibition of human SF268 cells after 48 hrs by SRB assay; conditions: SF-268, 48 h; procedure, shortened: as §1
[7] = Growth inhibition of human SF295 cells after 48 hrs by SRB assay; conditions: SF-295, 48 h; procedure, shortened: as §1
[8] = Growth inhibition of human SF539 cells after 48 hrs by SRB assay; conditions: SF-539, 48 h; procedure, shortened: as §1
SNB-19 = test: Growth inhibition of human SNB19 cells after 48 hrs by SRB assay; conditions: SNB-19, 48 h; procedure, shortened: as §1
SNB-75 = test: Growth inhibition of human SNB75 cells after 48 hrs by SRB assay; conditions: SNB-75, 48 h; procedure, shortened: as §2
U-251 = test: Growth inhibition of human U251 cells after 48 hrs by SRB assay; conditions: U-251, 48 h; procedure, shortened: as §2
[9] = Growth inhibition of human LOXIMVI cells after 48 hrs by SRB assay; conditions: LOX IMVI; procedure, shortened: as §1
Malme-3M = test: Growth inhibition of human MALME-3M cells after 48 hrs by SRB assay; procedure, shortened: as §1
M14 = test: Growth inhibition of human M14 cells after 48 hrs by SRB assay; conditions: M14, 48 h; procedure, shortened: as §1
MDA-MB-435 = test: Growth inhibition of human MDA-MB-435 cells after 48 hrs by SRB assay; conditions: MDA-MB-435, 48 h; procedure, shortened: as §1
SK-MEL-2 = test: Growth inhibition of human SK-MEL-2 cells after 48 hrs by SRB assay; conditions: SK-MEL-2, 48 h; procedure, shortened: as §1
SK-MEL-28 = test: Growth inhibition of human SK-MEL-28 cells after 48 hrs by SRB assay; conditions: SK-MEL-28, 48 h; procedure, shortened: as §1
SK-MEL-5 = test: Growth inhibition of human SK-MEL-5 cells after 48 hrs by SRB assay; conditions: SK-MEL-5, 48 h; procedure, shortened: as §1
UACC-257 = test: Growth inhibition of human UACC257 cells after 48 hrs by SRB assay; conditions: UACC-257, 48 h; procedure, shortened: as §2
UACC-62 = test: Growth inhibition of human UACC62 cells after 48 hrs by SRB assay; conditions: UACC-62, 48 h; procedure, shortened: as §2
IGROV-1 = test: Growth inhibition of human IGROV1 cells after 48 hrs by SRB assay; conditions: IGROV-1, 48 h; procedure, shortened: as §1
OVCAR-3 = test: Growth inhibition of human OVCAR3 cells after 48 hrs by SRB assay; conditions: OVCAR-3, 48 h; procedure, shortened: as §1
OVCAR-4 = test: Growth inhibition of human OVCAR4 cells after 48 hrs by SRB assay; conditions: OVCAR-4, 48 h; procedure, shortened: as §1
OVCAR-5 = test: Growth inhibition of human OVCAR5 cells after 48 hrs by SRB assay; conditions: OVCAR-5, 48 h; procedure, shortened: as §1
OVCAR-8 = test: Growth inhibition of human OVCAR8 cells after 48 hrs by SRB assay; conditions: OVCAR-8, 48 h; procedure, shortened: as §1
[10] = Growth inhibition of human NCI-ADR-RES cells after 48 hrs by SRB assay; procedure, shortened: as §1
SK-OV-3 = test: Growth inhibition of human SKOV3 cells after 48 hrs by SRB assay; conditions: SK-OV-3, 48 h; procedure, shortened: as §1
786-0 = test: Growth inhibition of human 786-0 cells after 48 hrs by SRB assay; conditions: 786-0, 48 h; procedure, shortened: as §1
A498 = test: Growth inhibition of human A498 cells after 48 hrs by SRB assay; conditions: A498, 48 h; procedure, shortened: as §1
ACHN = test: Growth inhibition of human ACHN cells after 48 hrs by SRB assay; procedure, shortened: as §1
CAKI-1 = test: Growth inhibition of human Caki1 cells after 48 hrs by SRB assay; conditions: CAKI-1, 48 h; procedure, shortened: as §1
[11] = Growth inhibition of human RXF393 cells after 48 hrs by SRB assay; conditions: RXF 393, 48 h; procedure, shortened: as §1
SN12C = test: Growth inhibition of human SN12C cells after 48 hrs by SRB assay; procedure, shortened: as §1
TK-10 = test: Growth inhibition of human TK10 cells after 48 hrs by SRB assay; conditions: TK-10, 48 h; procedure, shortened: as §2
UO-31 = test: Growth inhibition of human UO31 cells after 48 hrs by SRB assay; conditions: UO-31, 48 h; procedure, shortened: as §2
PC-3 = test: Growth inhibition of human PC3 cells after 48 hrs by SRB assay; conditions: PC-3, 48 h; procedure, shortened: as §1
DU-145 = test: Growth inhibition of human DU145 cells after 48 hrs by SRB assay; conditions: DU-145, 48 h; procedure, shortened: as §1
MCF7 = test: Growth inhibition of human MCF7 cells after 48 hrs by SRB assay; conditions: MCF7, 48 h; procedure, shortened: as §1
MDA-MB-231 = test: Growth inhibition of human MDA-MB-231/ATCC cells after 48 hrs by SRB assay; conditions: MDA-MB-231, 48 h; procedure, shortened: as §1
[12] = Growth inhibition of human Hs578T cells after 48 hrs by SRB assay; conditions: Hs-578T; procedure, shortened: as §1
[13] = Growth inhibition of human BT549 cells after 48 hrs by SRB assay; conditions: BT-549, 48 h; procedure, shortened: as §1

`COc1cc(/C=C/c2cc3ccccc3s2)cc(OC)c1OC` showed a GI50 (CCRF-CEM) of 262 nM, a GI50 (K562) of 88 nM and a GI50 [1] of 424 nM. The GI50 [2] was 268 nM, the GI50 (SR) was 120 nM and the GI50 (A549) was 310 nM. The GI50 [3] was 10300 nM, the GI50 (HOP-62) was 420 nM and the GI50 [4] was 322 nM. It also gave a GI50 (NCI-H226) of 442 nM, a GI50 (NCI-H23) of 324 nM and a GI50 (NCI-H322M) of 649 nM. The GI50 (NCI-H460) was 351 nM, the GI50 (NCI-H522) was 153 nM and the GI50 [5] was 209 nM. For the same compound, the GI50 [6] was 307 nM, the GI50 (HCT-116) was 246 nM and the GI50 (HCT-15) was 328 nM. The GI50 (HT-29) was 234 nM, the GI50 (KM12) was 213 nM and the GI50 (SW-620) was 293 nM. It also gave a GI50 (SF-268) of 985 nM, a GI50 [7] of 442 nM and a GI50 [8] of 299 nM. For the same compound, the GI50 (SNB-19) was 362 nM, the GI50 (SNB-75) was 190 nM and the GI50 (U-251) was 338 nM. For the same compound, the GI50 [9] was 382 nM, the GI50 (Malme-3M) was 826 nM and the GI50 (M14) was 169 nM. For the same compound, the GI50 (MDA-MB-435) was 36 nM, the GI50 (SK-MEL-2) was 323 nM and the GI50 (SK-MEL-28) was 346 nM. It also gave a GI50 (SK-MEL-5) of 267 nM, a GI50 (UACC-257) of 520 nM and a GI50 (UACC-62) of 185 nM. It also gave a GI50 (IGROV-1) of 520 nM, a GI50 (OVCAR-3) of 224 nM and a GI50 (OVCAR-4) of 553 nM. For the same compound, the GI50 (OVCAR-5) was 547 nM, the GI50 (OVCAR-8) was 352 nM and the GI50 [10] was 70 nM. It also gave a GI50 (SK-OV-3) of 263 nM, a GI50 (786-0) of 445 nM and a GI50 (A498) of 213 nM. The GI50 (ACHN) was 810 nM, the GI50 (CAKI-1) was 4350 nM and the GI50 [11] was 168 nM. It also gave a GI50 (SN12C) of 666 nM, a GI50 (TK-10) of 566 nM and a GI50 (UO-31) of 513 nM. For the same compound, the GI50 (PC-3) was 276 nM, the GI50 (DU-145) was 402 nM and the GI50 (MCF7) was 285 nM. The GI50 (MDA-MB-231) was 450 nM, the GI50 [12] was 275 nM and the GI50 [13] was 326 nM.

— ChEMBL document CHEMBL3596157, “Heteroaromatic analogs of the resveratrol analog DMU-212 as potent anti-cancer agents” (2015)
